Laboratory results published in ChEMBL document CHEMBL4330087, “Synthesis, antimicrobial activity, attenuation of aminoglycoside resistance in MRSA, and ribosomal A-site binding of pyrene-neomycin conjugates” (Eur J Med Chem, 2019).
pIC50: −log10 of the molar value. The source made the active and inactive calls. The rule behind the calls is not given here.

Key:
Escherichia coli [1] = assay: Antibacterial activity against NEO-sensitive Escherichia coli ATCC 25922 at 6.25 uM after 15 to 20 hrs by CLSI protocol based microdilution assay relative to control; assay type: functional
How it was run: (§1)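 Single-concentration screen at 6.25 μM against exponential-phase cultures, in duplicate, with NEO as reference. Enterococcus was grown in BHI broth, M. smegmatis in TS broth with 0.05% Tween 80, and all other strains in TS broth. The 1% DMSO water vehicle was added to broth (background) and culture (growth control). Incubation was 37 °C, humidified, 15-20 h. Result is percent growth inhibition.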

Staphylococcus aureus [2] = assay: Antibacterial activity against methicillin-resistant Staphylococcus aureus SU-5 at 6.25 uM after 15 to 20 hrs by CLSI protocol based microdilution assay relative to control; assay type: functional
How it was run: (§2)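 Exponential-phase cultures were exposed to 6.25 μM compound in duplicate with neomycin as reference, at 37 °C in a humidified incubator for 15-20 h. Broth and culture controls received sterile water with 1% DMSO. Percent growth inhibition was calculated against the growth and background controls.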

Ribosomal RNA A-site [3] = assay: Displacement of F-NEO from human cytosolic rRNA-A site after 10 to 20 mins by fluorescence assay; assay type: nucleic-acid assay
How it was run: (§3)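 A 100 nM F-NEO:A-site RNA complex in 10 mM HEPES, 50 mM NaCl, 0.04 mM EDTA, pH 7.0 was titrated with 2-fold dilutions of ligand from 20 to 0.009 μM, or from 60 or 40 μM for weaker ligands. Incubated 10-20 min at room temperature, fluorescence read at ex 485/em 525 nm. IC50 from dose-response curve fit.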

[4] = Inhibition of AAC(6')-1e (unknown origin)
Staphylococcus aureus [5] = assay: Antibacterial activity against methicillin-resistant Staphylococcus aureus A960649 at 6.25 uM after 15 to 20 hrs by CLSI protocol based microdilution assay relative to control; assay type: functional; how it was run: as §2
Ribosomal RNA A-site [6] = assay: Displacement of F-NEO from human mitochondrial rRNA-A site after 10 to 20 mins by fluorescence assay relative to NEO; assay type: nucleic-acid assay; design: concentration or dose not given beside the values
How it was run: (§4)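 100 nM F-NEO:A-site complex in 10 mM HEPES, 50 mM NaCl, 0.04 mM EDTA, pH 7.0, mixed with ligand and incubated 10-20 min at room temperature. Fluorescence read at ex 485/em 525 nm, in duplicate. Percent binding was computed from the intensities of ligand-treated complex, complex without ligand, and complex with neomycin.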

Staphylococcus aureus [7] = assay: Antibacterial activity against NEO-sensitive Staphylococcus aureus 25923 at 6.25 uM after 15 to 20 hrs by CLSI protocol based microdilution assay relative to control; assay type: functional; how it was run: as §1
[8] = Inhibition of APH(2\")-1a (unknown origin)
Escherichia coli [9] = assay: Antibacterial activity against NEO-sensitive Escherichia coli harboring TolC mutant at 6.25 uM after 15 to 20 hrs by CLSI protocol based microdilution assay relative to control; assay type: functional; how it was run: as §2
Homo sapiens = species: Homo sapiens; assay: Displacement of F-NEO from human mitochondrial rRNA-A site C1410U mutant after 10 to 20 mins by fluorescence assay relative to NEO; design: concentration or dose not given beside the values; how it was run: as §4
Staphylococcus aureus [10] = assay: Antibacterial activity against methicillin-resistant Staphylococcus aureus M0602 at 6.25 uM after 15 to 20 hrs by CLSI protocol based microdilution assay relative to control; assay type: functional; how it was run: as §2
[11] = Displacement of F-NEO from human mitochondrial rRNA-A site C1410U mutant after 10 to 20 mins by fluorescence assay; how it was run: as §3
Ribosomal RNA A-site [12] = assay: Displacement of F-NEO from Escherichia coli rRNA-A site after 10 to 20 mins by fluorescence assay relative to NEO; assay type: nucleic-acid assay; design: concentration or dose not given beside the values; how it was run: as §4
Klebsiella pneumoniae = assay: Antibacterial activity against Klebsiella pneumoniae NR-151410 at 6.25 uM after 15 to 20 hrs by CLSI protocol based microdilution assay relative to control; assay type: functional; how it was run: as §1
Enterococcus faecalis = assay: Antibacterial activity against NEO-intermediate sensitive Enterococcus faecalis ATCC 29212 at 6.25 uM after 15 to 20 hrs by CLSI protocol based microdilution assay relative to control; assay type: functional; how it was run: as §1
[13] = Inhibition of AAC(2')-1c (unknown origin)
[14] = tested on: Mycolicibacterium smegmatis; assay: Antibacterial activity against NEO-sensitive Mycobacterium smegmatis at 6.25 uM after 15 to 20 hrs by CLSI protocol based microdilution assay relative to control; assay type: functional; how it was run: as §1
Streptococcus pyogenes = assay: Antibacterial activity against NEO-resistant Streptococcus pyogenes C203 at 6.25 uM after 15 to 20 hrs by CLSI protocol based microdilution assay relative to control; assay type: functional; how it was run: as §2
Ribosomal RNA A-site [15] = assay: Displacement of F-NEO from human cytosolic rRNA-A site after 10 to 20 mins by fluorescence assay relative to NEO; assay type: nucleic-acid assay; design: concentration or dose not given beside the values; how it was run: as §4
[16] = Inhibition of APH(3')-1a (unknown origin)
[17] = Antibacterial activity against NEO-sensitive Enterobacter cloacae 13047 at 6.25 uM after 15 to 20 hrs by CLSI protocol based microdilution assay relative to control; assay type: functional, Enterobacter cloacae subsp. cloacae, ATCC 13047; how it was run: as §1
[18] = tested on: Staphylococcus epidermidis; assay: Antibacterial activity against NEO-sensitive Staphylococcus epidermidis 12384 at 6.25 uM after 15 to 20 hrs by CLSI protocol based microdilution assay relative to control; assay type: functional; how it was run: as §1
[19] = Inhibition of Eis (unknown origin)
Staphylococcus aureus [20] = assay: Antibacterial activity against NEO-sensitive Staphylococcus aureus harboring NorA mutant at 6.25 uM after 15 to 20 hrs by CLSI protocol based microdilution assay relative to control; assay type: functional; how it was run: as §2
[21] = Inhibition of AAC(3)-4 (unknown origin)
Staphylococcus aureus [22] = assay: Antibacterial activity against methicillin-resistant Staphylococcus aureus 33591 at 6.25 uM after 15 to 20 hrs by CLSI protocol based microdilution assay relative to control; assay type: functional; how it was run: as §2
Listeria monocytogenes = assay: Antibacterial activity against NEO-sensitive Listeria monocytogenes ATCC 19115 at 6.25 uM after 15 to 20 hrs by CLSI protocol based microdilution assay relative to control; assay type: functional; how it was run: as §1
Bacillus anthracis = assay: Antibacterial activity against NEO-sensitive Bacillus anthracis BA852 at 6.25 uM after 15 to 20 hrs by CLSI protocol based microdilution assay relative to control; assay type: functional; how it was run: as §2
Klebsiella oxytoca = assay: Antibacterial activity against NEO-sensitive Klebsiella oxytoca HM-625 at 6.25 uM after 15 to 20 hrs by CLSI protocol based microdilution assay relative to control; assay type: functional; how it was run: as §1
Enterococcus faecium = assay: Antibacterial activity against NEO-intermediate sensitive Enterococcus faecium BM4105-RF at 6.25 uM after 15 to 20 hrs by CLSI protocol based microdilution assay relative to control; assay type: functional; how it was run: as §1
Pseudomonas aeruginosa = assay: Antibacterial activity against NEO-resistant Pseudomonas aeruginosa 27853 at 6.25 uM after 15 to 20 hrs by CLSI protocol based microdilution assay relative to control; assay type: functional; how it was run: as §2
Ribosomal RNA A-site [23] = assay: Displacement of F-NEO from human mitochondrial rRNA-A site after 10 to 20 mins by fluorescence assay; assay type: nucleic-acid assay; how it was run: as §3
Ribosomal RNA A-site [24] = assay: Displacement of F-NEO from Escherichia coli rRNA-A site after 10 to 20 mins by fluorescence assay; assay type: nucleic-acid assay; how it was run: as §3

Structure (SMILES) | Activity (Escherichia coli [1]) [%] | Activity (Staphylococcus aureus [2]) [%] | pIC50 (Ribosomal RNA A-site [3]) | inhibition [4] | Activity (Staphylococcus aureus [5]) [%] | inhibition (Ribosomal RNA A-site [6]) [%] | Activity (Staphylococcus aureus [7]) [%] | inhibition [8] | Activity (Escherichia coli [9]) [%] | inhibition (Homo sapiens) [%] | Activity (Staphylococcus aureus [10]) [%] | pIC50 [11] | inhibition (Ribosomal RNA A-site [12]) [%] | Activity (Klebsiella pneumoniae) [%] | Activity (Enterococcus faecalis) [%] | inhibition [13] | Activity [14] [%] | Activity (Streptococcus pyogenes) | inhibition (Ribosomal RNA A-site [15]) [%] | inhibition [16] | also measured
NC[C@@H]1O[C@H](O[C@H]2[C@@H](O)[C@H](O[C@@H]3[C@@H](O)[C@H](N)C[C@H](N)[C@H]3O[C@H]3O[C@H](CN)[C@@H](O)[C@H](O)[C@H]3N)O[C@@H]2CSCCNC(=O)Cc2ccc3ccc4cccc5ccc2c3c45)[C@H](N)[C@@H](O)[C@@H]1O | 0 | 39 | 7.01 | Active | 7 | 102 | 48 | Active | 100 | 103 | 32 | 7.15 | 101 | 23 | 20 | Active | 43 | inactive | 114 | Active | Activity [17]: 5%; Activity [18]: 81%; inhibition [19]: Active; Activity (Staphylococcus aureus [20]): 60%; inhibition [21]: Active; Activity (Staphylococcus aureus [22]): 0%; Activity (Listeria monocytogenes): 52%; Activity (Bacillus anthracis): 100%; Activity (Klebsiella oxytoca): 16%; Activity (Enterococcus faecium): 15%; Activity (Pseudomonas aeruginosa): 0%; pIC50 (Ribosomal RNA A-site [23]): 7.05; pIC50 (Ribosomal RNA A-site [24]): 7.02
NC[C@@H]1O[C@H](O[C@H]2[C@@H](O)[C@H](O[C@@H]3[C@@H](O)[C@H](N)C[C@H](N)[C@H]3O[C@H]3O[C@H](CN)[C@@H](O)[C@H](O)[C@H]3N)O[C@@H]2CSCCNC(=S)NCCCCCCNC(=O)CCCc2ccc3ccc4cccc5ccc2c3c45)[C@H](N)[C@@H](O)[C@@H]1O | 11 | 0 | 6.60 | Active | 87 | 70 | 98 | Active | 100 | 91 | 0 | 6.74 | 64 | 33 | 51 | Active | 61 | inactive | 75 | Active | Activity [17]: 29%; Activity [18]: 80%; inhibition [19]: Active; Activity (Staphylococcus aureus [20]): 100%; inhibition [21]: Active; Activity (Staphylococcus aureus [22]): 47%; Activity (Listeria monocytogenes): 91%; Activity (Bacillus anthracis): 100%; Activity (Klebsiella oxytoca): 21%; Activity (Enterococcus faecium): 18%; Activity (Pseudomonas aeruginosa): 14%; pIC50 (Ribosomal RNA A-site [23]): 6.63; pIC50 (Ribosomal RNA A-site [24]): 6.60
